In paper PMC10171401 (Nature methods, 2022):
Like-named read-outs stand apart in the source and are kept apart here.

How the values were obtained:
[1] = test system: cAMP in L23 pyramidal neurons; experiment: In vivo 2pFLIM of tonic cAMP in L23 pyramidal neurons of awake head-fixed mice; set-up: species or system mouse; conditions: for effect on cAMP in neuronal dendrites / effect on cAMP in neuronal somas: intraperitoneal, yohimbine 5 mg/kg, propranolol 25 mg/kg
Outline: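 Awake, head-fixed mice carried cAMPFIRE-L in L2/3 somatosensory neurons, introduced by in utero electroporation at E15.5, and were imaged by 2pFLIM through a cranial window fitted at P30–60. Isoflurane (1.5%) was given by nose cone; other drugs were given i.p., including morphine at 25 mg/kg. Lifetime was taken as mean photon emission time from soma and dendrite ROIs. Data are mean ± s.e.m.; paired two-tailed t-test.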

[2] = test system: cAMP; type: cell-based, human; conditions: propranolol 1 μM; HEK cells
Outline: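 HEK-293 cells were grown in MEM with 10% FBS at 37°C in 5% CO2, plated on poly-D-lysine coverslips and transfected by Lipofectamine-2000 (0.5–3 μg plasmid per dish). Cells were given norepinephrine, then 25 μM forskolin plus 50 μM IBMX. CFP/YFP ratios were computed after per-channel background subtraction and normalized to the forskolin/IBMX response. Concentration-response curves were fitted with the Hill equation.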

[3] = test system: cAMP; experiment: 2pFLIM response to norepinephrine in CA1 neurons in cultured hippocampal slices; type: cell-based, rat
Outline: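 Rat hippocampal slices (400 μm, P6–7 pups of both sexes) were cultured at 35°C in 5% CO2 and imaged 2–3 days after transfection in carbogen-gassed aCSF with 4 mM CaCl2 and 4 mM MgCl2. CA1 neurons expressing cAMPFIRE-M received 0.1 μM norepinephrine with or without 1 μM propranolol, followed by wash. cAMPFIRE-L and its R279E mutant received 1 μM norepinephrine. Data are mean ± s.e.m. over cells.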

[4] = test system: cAMP in L23 neurons; experiment: In vivo 2pFLIM of cAMP responses to enforced running in L23 neurons; set-up: species or system mouse; conditions: intraperitoneal injection; cAMPFIRE-L
Outline: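 cAMPFIRE-L was expressed in L2/3 somatosensory pyramidal neurons by in utero electroporation of C57BL/6 embryos at E15.5. Plasmid (~2–3 μg/μL, 1 μL) went into the lateral ventricle, followed by five 100-ms pulses at 35 V, 1 Hz. A cranial window was fitted at P30–60 with two weeks' recovery. Awake head-fixed mice on a treadmill (rotary-encoder velocity) were imaged by 2pFLIM of running-evoked responses before and after i.p. drug.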

Compound | effect on cAMP levels in neuronal somas ([1]; 1.5% inhaled, measured using cAMPFIRE-L) | time to plateau of cAMP decrease post administration ([1]; morphine 25 mg/kg) | effect on cAMP activity in L23 neurons ([1]; morphine 25 mg/kg, cAMPFIRE-L) | effect on sensor response to norepinephrine [2] | effect on sensor response to norepinephrine [3] | effect on cAMP in neuronal dendrites ([1]; cAMPFIRE-L) | effect on cAMP in neuronal somas ([1]; cAMPFIRE-L) | effect on negative cAMP responses to enforced running [4] | effect on positive cAMP responses to enforced running [4]
FC(F)OC(Cl)C(F)(F)F (stereo not shown) [Isoflurane, isoflurane] | significantly reduced |  |  |  |  |  |  |  | 
CN1CC[C@]23c4c5ccc(O)c4O[C@H]2[C@@H](O)C=C[C@H]3[C@H]1C5 [Morphine, morphine] |  | ~ 40 minutes | decreased |  |  |  |  |  | 
CC(C)NCC(O)COc1cccc2ccccc12 (stereo not shown) [propranolol] |  |  |  | blocked | blocked | decreased | decreased | reduced | did not affect
COC(=O)[C@@H]1[C@H]2C[C@H]3c4[nH]c5ccccc5c4CCN3C[C@@H]2CC[C@@H]1O [yohimbine] |  |  |  |  |  | increased | little effect | significantly attenuated | increased
